Results of several laboratories.
Lines come from different studies, so protocols differ.
Effect on: enzyme activity
Action: inhibitor
ABL1 Y253F: Tyrosine-protein kinase ABL1 (ABL1, Homo sapiens, UniProt P00519, Y253F)
ABL1: Tyrosine-protein kinase ABL1 (ABL1, Homo sapiens, UniProt P00519)
ABL1 T315I: Tyrosine-protein kinase ABL1 (ABL1, Homo sapiens, UniProt P00519, T315I)

| target | technique | concentration | inhibition | Structure (SMILES) |
| --- | --- | --- | --- | --- |
| ABL1 Y253F | radiometric | 1 µM | 78% | CNC(=O)c1cc2c(Oc3ccc(NC(=O)C4(C(=O)Nc5ccc(F)cc5)CC4)cc3)ccnc2cc1OC |
| ABL1 | FRET | 10 µM | 31% | CN(C)C1CCN(CC#Cc2nn(C3CCCC3)c3nc(NCc4ccccc4)ncc23)C1 (stereo not drawn) |
| ABL1 T315I | – | 10 µM | 2% | O=C(CSc1nc2nccnc2c(=O)n1CCc1ccccc1)Nc1nccs1 |
| ABL1 T315I | – | 1 µM | 5% | COc1cc2ncnc(Nc3ccc(Oc4ccccc4)cc3C)c2cc1OC |
| ABL1 T315I | – | 0.1 µM | -1.5% | CC/C(=N\NC(=O)NCc1cccc(O)c1)c1ccc(O)c(C)c1O |
| Tyrosine-protein kinase ABL1 (ABL1, Homo sapiens, UniProt P00519, Q252H) | – | 1 µM | 96% | COc1cc(-c2cc(-c3ccc(N4CCNCC4)cc3)cnc2N)cc(OC)c1OC |
| ABL1 | – | 10 µM | 2% | CS(=O)(=O)Nc1cccc(-c2csc(NC(=O)CSc3nc4nccnc4c(=O)n3CCc3ccccc3)n2)c1 |
| ABL1 | – | 10 µM | 1.8% | CNc1cccc2cc(C(=O)Nc3ccc(C(=O)O)cc3)c(=O)[nH]c12 |
| ABL1 Y253F | – | 1 µM | 2% | COc1cc2ncnc(Nc3ccc(Oc4ccccc4)c(C)c3C)c2cc1OC |
